≈ marks a conversion by molar mass, not a printed value.
Assays:
[1] = target: T1, Coagulation factor X (Homo sapiens, UniProt P00742); assay: Inhibition of F10a in human plasma assessed as doubling of prothombin time
Method in brief: (§1)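 Citrated (3.8% sodium citrate) blood from healthy human volunteers or rabbit was spun at 2000 g for 10 min. The DMSO stock was diluted in plasma, 5–7 inhibitor concentrations were tested, and prothrombin time was read with Thromborel-S on an automated temperature-controlled coagulometer in duplicate. PTCT2 (the concentration doubling clotting time) came from regression of the concentration-response curve.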

[2] = target: T2, Coagulation factor X (Oryctolagus cuniculus, UniProt O19045); assay: Inhibition of F10a in rabbit plasma assessed as doubling of activated partial thromboplastin time
T2 sequence (O19045 whole entry): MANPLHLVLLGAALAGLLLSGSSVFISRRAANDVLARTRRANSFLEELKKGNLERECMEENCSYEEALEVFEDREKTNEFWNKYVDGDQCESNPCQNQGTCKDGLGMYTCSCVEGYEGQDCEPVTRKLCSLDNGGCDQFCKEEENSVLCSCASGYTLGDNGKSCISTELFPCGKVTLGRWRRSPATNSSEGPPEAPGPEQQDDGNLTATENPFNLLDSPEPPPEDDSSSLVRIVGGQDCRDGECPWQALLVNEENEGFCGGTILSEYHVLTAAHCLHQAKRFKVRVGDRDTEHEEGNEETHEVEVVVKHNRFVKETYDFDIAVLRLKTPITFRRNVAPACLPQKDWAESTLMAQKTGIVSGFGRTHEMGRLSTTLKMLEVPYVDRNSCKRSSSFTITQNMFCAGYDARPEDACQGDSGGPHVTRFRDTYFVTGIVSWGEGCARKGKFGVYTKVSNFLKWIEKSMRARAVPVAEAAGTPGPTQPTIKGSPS
Method in brief: (§2)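 Plasma came from human volunteer or rabbit blood anticoagulated with 3.8% sodium citrate and centrifuged at 2000 g for 10 min. The DMSO stock was serially diluted in plasma. Clotting time was measured on control plasma and on plasma with five to seven inhibitor concentrations. The concentration doubling clotting time was estimated from the concentration-response curve.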

[3] = target: T1, Coagulation factor X; assay: Inhibition of F10a in human plasma assessed as doubling of activated partial thromboplastin time; method in brief: as §2
[4] = target: T1, Coagulation factor X; assay: Inhibition of human F10a using S-2765 as substrate at 0.1 uM after 45 mins by spectra max analysis relative to control
Method in brief: (§3)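 Purified human FXa (10 ng) was used with chromogenic substrate S-2765 at 500 µM in 50 mM Tris-HCl pH 7.5, […], 1 mM CaCl2 and 2.5% DMSO (final). Compound was incubated for 45 min at 37 °C, and absorbance was read at 405 nm. Percent inhibition came from reaction velocity versus DMSO control. IC50 was taken from a plot of inhibition against concentration.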

[5] = target: T2, Coagulation factor X; assay: Inhibition of F10a in rabbit plasma assessed as doubling of prothombin time; method in brief: as §1
[6] = Solubility of the compound by Chinese pharmacopoeia 2010 edition of the second collection method; format: physicochemical
[7] = target: T1, Coagulation factor X; assay: Inhibition of human F10a using S-2765 as substrate after 45 mins by spectra max analysis; method in brief: as §3

T1 sequence (P00742 41-179 limits assumed): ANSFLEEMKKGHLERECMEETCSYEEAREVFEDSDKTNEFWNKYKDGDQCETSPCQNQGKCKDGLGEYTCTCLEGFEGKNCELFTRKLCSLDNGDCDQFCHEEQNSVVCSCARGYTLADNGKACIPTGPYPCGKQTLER
T1 sequence (P00742 235-488 limits assumed): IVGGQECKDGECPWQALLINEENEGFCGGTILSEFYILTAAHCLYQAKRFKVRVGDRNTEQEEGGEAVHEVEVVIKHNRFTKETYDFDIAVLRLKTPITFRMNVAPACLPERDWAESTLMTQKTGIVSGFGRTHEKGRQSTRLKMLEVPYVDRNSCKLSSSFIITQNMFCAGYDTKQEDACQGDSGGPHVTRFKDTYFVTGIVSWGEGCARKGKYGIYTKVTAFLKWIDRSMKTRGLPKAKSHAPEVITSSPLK

| SMILES | IC50 [1] [nM] | IC50 [2] [nM] | IC50 [3] [nM] | inhibition [4] [%] | IC50 [5] [nM] | solubility [6] [µg/mL] | IC50 [7] [nM] |
| --- | --- | --- | --- | --- | --- | --- | --- |
| CCNCc1csc(-c2ccc(N3C[C@H](CNC(=O)c4ccc(Cl)s4)OC3=O)cc2)n1 | 650 | 1160 | 790 | 93 | 890 |  |  |
| O=C(NC[C@H]1CN(c2ccc(N3CCOCC3=O)cc2)C(=O)O1)c1ccc(Cl)s1 [RIVAROXABAN] |  | 860 |  | 100 | 510 |  |  |
| CN1CCN(Cc2csc(-c3ccc(N4C[C@H](CNC(=O)c5ccc(Cl)s5)OC4=O)cc3)n2)CC1 | 3850 | 5120 | 4120 | 56 | 4230 | 33.2 (≈ 62.4 µM) |  |
| O=C(NC[C@H]1CN(c2ccc(-n3cccc3CN3CCOCC3)cc2)C(=O)O1)c1ccc(Cl)s1 | 2930 | 3520 | 3310 | 76 | 3190 |  |  |
| CN(C)Cc1cc2ccccc2n1-c1ccc(N2C[C@H](CNC(=O)c3ccc(Cl)s3)OC2=O)cc1 | 5780 | 6230 | 6020 | 69 | 5920 |  |  |
| CCN(CC)Cc1cc2ccccc2n1-c1ccc(N2C[C@H](CNC(=O)c3ccc(Cl)s3)OC2=O)cc1 | 5320 | 6110 | 5450 | 61 | 6020 |  |  |
| CN(C)Cc1csc(-c2ccc(N3C[C@H](CNC(=O)c4ccc(Cl)s4)OC3=O)cc2)n1 | 870 | 1240 | 980 | 91 | 920 |  |  |
| CN(C)Cc1cccn1-c1cc(F)c(N2C[C@H](CNC(=O)c3ccc(Cl)s3)OC2=O)c(F)c1 | 1830 | 2560 | 2310 | 88 | 1980 |  |  |
| CN(C)Cc1cccn1-c1ccc(N2C[C@H](CNC(=O)c3ccc(Cl)s3)OC2=O)cc1F | 650 | 1580 | 1330 | 90 | 910 | 10.2 (≈ 21.4 µM) | 6.58 |
| O=C(NC[C@H]1CN(c2ccc(-c3nc(CN4CCOCC4)cs3)cc2)C(=O)O1)c1ccc(Cl)s1 | 3600 | 4790 | 3810 | 62 | 4060 |  |  |
| CNCc1csc(-c2ccc(N3C[C@H](CNC(=O)c4ccc(Cl)s4)OC3=O)cc2)n1 | 1650 | 1910 | 1870 | 89 | 1660 |  |  |
| CN1CCN(Cc2cccn2-c2ccc(N3C[C@H](CNC(=O)c4ccc(Cl)s4)OC3=O)cc2)CC1 | 3800 | 4140 | 4010 | 71 | 3900 |  |  |
| CC1CCN(Cc2cc3ccccc3n2-c2ccc(N3C[C@H](CNC(=O)c4ccc(Cl)s4)OC3=O)cc2)CC1 | 10500 | 13100 | 11900 | 56 | 12100 |  |  |
| O=C(NC[C@H]1CN(c2ccc(-c3nc(CN4CCCC4)cs3)cc2)C(=O)O1)c1ccc(Cl)s1 | 2420 | 3040 | 2710 | 79 | 2780 |  |  |
| O=C(NC[C@H]1CN(c2cc(F)c(-n3cccc3CN3CCCC3)c(F)c2)C(=O)O1)c1ccc(Cl)s1 | 2790 | 3670 | 3060 | 73 | 2980 | 20.4 (≈ 39.2 µM) |  |
| O=C(NC[C@H]1CN(c2ccc(-n3cccc3CN3CCCCC3)cc2)C(=O)O1)c1ccc(Cl)s1 | 2620 | 3230 | 2850 | 82 | 2890 |  |  |
| O=C(NC[C@H]1CN(c2ccc(-n3cccc3CN3CCCC3)cc2)C(=O)O1)c1ccc(Cl)s1 | 1420 | 1980 | 1710 | 89 | 1580 |  |  |
| CN1CCN(Cc2cc3ccccc3n2-c2ccc(N3C[C@H](CNC(=O)c4ccc(Cl)s4)OC3=O)cc2)CC1 | 11300 |  |  | 45 | 13300 |  |  |
| O=C(NC[C@H]1CN(c2ccc(-n3c(CN4CCCCC4)cc4ccccc43)cc2)C(=O)O1)c1ccc(Cl)s1 | 11000 |  |  | 52 | 11500 |  |  |
| O=C(NC[C@H]1CN(c2ccc(-n3c(CN4CCOCC4)cc4ccccc43)cc2)C(=O)O1)c1ccc(Cl)s1 | 10100 |  | 11200 | 58 | 11100 | 25.8 (≈ 46.8 µM) |  |
| O=C(NC[C@H]1CN(c2ccc(-c3nc(CN4CCCCC4)cs3)cc2)C(=O)O1)c1ccc(Cl)s1 | 2720 | 3460 | 2950 | 72 | 3120 |  |  |
| O=C(NC[C@H]1CN(c2ccc(-n3cccc3CN3CCC3)cc2)C(=O)O1)c1ccc(Cl)s1 | 700 | 1520 | 1310 | 92 | 810 |  |  |
| CN(C)Cc1cccn1-c1ccc(N2C[C@H](CNC(=O)c3ccc(Cl)s3)OC2=O)cc1 | 610 | 1390 | 1200 | 98 | 780 |  | 7.24 |
| CC1CCN(Cc2csc(-c3ccc(N4C[C@H](CNC(=O)c5ccc(Cl)s5)OC4=O)cc3)n2)CC1 | 3030 | 4020 | 3390 | 68 | 3780 |  |  |
| CCN(CC)Cc1cccn1-c1ccc(N2C[C@H](CNC(=O)c3ccc(Cl)s3)OC2=O)cc1 | 150 | 750 | 300 | 100 | 460 | 6.9 (≈ 14.2 µM) | 2.01 |
| CC1CCN(Cc2cccn2-c2ccc(N3C[C@H](CNC(=O)c4ccc(Cl)s4)OC3=O)cc2)CC1 | 3220 | 3780 | 3530 | 70 | 3450 |  |  |
| CCN(CC)Cc1csc(-c2ccc(N3C[C@H](CNC(=O)c4ccc(Cl)s4)OC3=O)cc2)n1 | 510 | 1030 | 820 | 100 | 720 |  | 9.46 |

Reference: ChEMBL document CHEMBL3414546, “Design, synthesis and structure-activity relationship of oxazolidinone derivatives containing novel S4 ligand as FXa inhibitors” (Eur J Med Chem, 2015)
